NPY1 pot ag: potentiators or agonists of human neuropeptide Y receptor Y1. P25929. NPY-Y1 expressing cells, potentiator/agonist activation. activation, % at 3.6 µM. 0.37% of 220,000 active. AID 1304; in the data active means activation above about 33%, passing the limit was not always enough;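 further: cells stimulated with NPY at EC10 then isoproterenol at EC100; 0% = low agonist plus stimulus and 100% = saturating agonist plus stimulus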
NPY-Y1 antag: antagonists of human neuropeptide Y receptor Y1; AID 1040; inhibition, % at 3.6 µM; HEK293-CNG Y1 cells, membrane potential fluorescence; NPY at EC95, then isoproterenol; 1% of 200,000 active; P25929;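 active means inhibition above the campaign mean inhibition of all tested compounds plus 3 SD, cut at about 20% in these data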;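 further: 0% = DMSO wells given NPY plus isoproterenol and 100% = isoproterenol alone without NPY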
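Benchmarks – high control isoproterenol alone, low control NPY with isoproterenol · Material – HEK293 Y1/CNG channel cell line · Times – dye 3 h, compound 60 min room temperature, stimulation 45 min · Probe or stimulus – NPY (25 nM), isoproterenol (1 µM), Ro 20-1724 (25 µM) · Evaluation – % inhibition of NPY effect · Signal – fluorescence, membrane potential probe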
NPY-Y2 antag: antagonists of human neuropeptide Y receptor Y2; inhibition, % at 2.7 µM; NPY-Y2 expressing cells, antagonist mode; P49146; 0.99% of 140,000 active; in the data active means inhibition above about 17%;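 further: 0% = vehicle with agonist challenge and 100% = reference antagonist with challenge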
Target sequence (P49146 whole entry, looked up): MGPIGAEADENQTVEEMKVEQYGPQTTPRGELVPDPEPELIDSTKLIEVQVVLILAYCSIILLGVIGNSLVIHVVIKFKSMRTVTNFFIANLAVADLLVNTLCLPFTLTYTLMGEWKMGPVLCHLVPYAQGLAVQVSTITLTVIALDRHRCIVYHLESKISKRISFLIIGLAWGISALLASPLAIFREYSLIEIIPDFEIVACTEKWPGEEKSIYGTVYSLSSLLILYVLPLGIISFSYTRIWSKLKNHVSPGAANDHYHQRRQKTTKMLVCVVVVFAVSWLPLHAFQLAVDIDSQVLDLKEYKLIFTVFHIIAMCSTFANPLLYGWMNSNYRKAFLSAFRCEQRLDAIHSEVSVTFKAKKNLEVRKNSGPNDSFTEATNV
NPY-Y2 PAM-ag: human NPY-Y2 potentiation or agonism, primary screen | P49146 | cells expressing NPY-Y2, potentiator/agonist read-out | activation, % at 3.6 µM | 0.45% of 220,000 active | AID 1359; in the data active means activation above about 27%;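 further: cells stimulated with NPY near EC25 plus isoproterenol at EC100; 0% = vehicle plus submaximal agonist and 100% = vehicle plus saturating agonist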
NPY-Y2 confirm: confirmation of human NPY-Y2 receptor potentiators or agonists | shares compounds with NPY-Y2 PAM-ag | cell-based NPY-Y2 potentiator/agonist assay | activation, % at 3.6 µM | 20% of 450 active | AID 1539; in the data active means activation above about 33%
NPY-Y1 potentiator: NPY-Y1 potentiation or agonism as NPY-Y2 counter-screen. AID 1651. activation, % at 3.6 µM. Y1 HEK293-CNG cells, membrane potential fluorescence. 20% of 450 active. shares compounds with NPY-Y2 PAM-ag; in the data active means activation above about 45%;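 further: cells stimulated with submaximal NPY then isoproterenol with phosphodiesterase inhibitor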
NPY-Y1 ag 2: human NPY-Y1 agonism as NPY-Y2 potentiator counter-screen; shares compounds with NPY-Y2 PAM-ag; HEK293 Y1-CNGC, membrane potential fluorescence; activation, % at 3.6 µM; 37% of 450 active; AID 1702;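 active means activation above the mean of DMSO-only control wells plus 3 SD, cut at about 18% in these data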;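 further: cells stimulated with 1 µM isoproterenol plus the PDE inhibitor Ro 20-1724; 0% = isoproterenol with DMSO and no NPY and 100% = 40 nM NPY; Y1 agonists lower the membrane potential dye signal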
CNGC inhibitor: blocks CNG channel activity, counter-screen for NPY-Y2 potentiators; inhibition, % at 3.6 µM; shares compounds with NPY-Y2 PAM-ag; AID 1703; 32% of 450 active; HEK293-CNG parental, isoproterenol cAMP, membrane potential fluorescence;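 active means inhibition above the control-well mean plus 3 SD of those wells, cut at about 22% in these data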;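 further: 0% = DMSO with isoproterenol and 100% = DMSO without isoproterenol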
NPY-Y2 ag 2: counter-screen for NPY-Y2 potentiators: agonists of human NPY-Y2 | 56% of 450 active | AID 1710 | shares compounds with NPY-Y2 PAM-ag | activation, % at 3.6 µM | HEK293 Y2/CNGC cells, membrane potential fluorescence, agonist mode;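 active means activation above the mean of solvent-only control wells plus 3 SD, cut at about 10% in these data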;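 further: cells stimulated by isoproterenol with no NPY added so direct agonism is tested; 0% = DMSO with isoproterenol alone and 100% = NPY at EC100 plus isoproterenol; agonism lowers probe fluorescence through less cAMP and CNG channel opening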
An asterisk follows results filed as active; . = no result shown. This is a sample that favours compounds with a hit; in the whole collection about 1.9% have one here.

SMILES	NPY1 pot ag	NPY-Y1 antag	NPY-Y2 antag	NPY-Y2 PAM-ag	NPY-Y2 confirm	NPY-Y1 potentiator	NPY-Y1 ag 2	CNGC inhibitor	NPY-Y2 ag 2
CN(C)CC(CCCCC(CN(C)C)C(=O)c1ccccc1)C(=O)c1ccccc1 (stereo not given)	-17	.	.	-30	.	.	.	.	.
O=C1C(Nc2ccccc2)=C(N2CCCCC2)C(=O)c2ccccc21	-20	3	1	2	.	.	.	.	.
c1ccc(CSc2nc3ccccc3[nH]2)cc1	4	.	.	0	.	.	.	.	.
Cc1ccc2nc(NC(=O)CN(C)S(=O)(=O)c3ccc(Br)s3)sc2c1	-6	-2	2	6	.	.	.	.	.
CN(CCC1CCCCO1)C(=O)CCc1nnc(C2CCCCC2)o1 (stereo not given)	11	2	.	2	.	.	.	.	.
CCCCNS(=O)(=O)c1ccc(NC(=O)C(Sc2ccccc2)c2ccccc2)cc1 (stereo not given)	17	-2	-4	29*	19	29	20*	25*	25*
CC1=CC(=O)C(C(C)C)=C/C1=N/OS(=O)(=O)c1ccccc1	35	.	.	63*	26	9	2	11	22*
Oc1ccccc1N=Nc1nc(-c2ccccc2)c(-c2ccccc2)[nH]1	48	-2	-9	45*	57*	69*	64*	61*	63*
O=C(O)C1CC1C(=O)Nc1cc(F)ccc1F (stereo not given)	7	-1	.	28*	-5	0	-1	0	-3
Oc1c(C2=NCCNC(C(F)(F)F)=C2)ccc2ccccc12	35	-12	.	31*	36*	50*	38*	32*	42*
Oc1ccc(O)c(Cc2nc3ccccc3s2)c1	27	-2	.	29*	6	12	8	11	5
CCn1c(SCC(=O)Nc2cccc(C)c2)nc2nc3c(cc2c1=O)COC(C)(C)C3	1	.	.	2	.	.	.	.	.
Cc1ccc(NC(=O)Nc2cccc([N+](=O)[O-])c2)cc1F	31	-3	-3	32*	21	24	15	18	17*
CC(C)CN(CC(C)C)CC(O)COc1ccccc1Br (stereo not given)	-22	14	12	-8	.	.	.	.	.
Cc1cc(C)n(-c2ncc3c(n2)N(CCO)CCOC3=O)n1	27	.	.	73*	-3	4	1	0	1
CCCCC(=O)NC1(C(F)(F)F)NC(=O)N(Cc2ccccc2)C1=O (stereo not given)	17	0	.	11	.	.	.	.	.
CCCC(NCC(O)COc1ccc(-c2ccccc2)cc1)c1ccccc1 (stereo not given)	-19	2	.	-18	.	.	.	.	.
CCN1C(=O)/C(=C2/C=Cc3ccccc3N2CC)SC1=S	35	-6	.	33*	39*	48*	43*	36*	48*
O=[N+]([O-])c1cccc2c(N3CCOCC3)ccnc12	4	0	.	40*	2	6	5	4	13*
O=[N+]([O-])c1ccc2c(c1Nc1ccccc1)=NC1(CCCCC1)N=2	16	1	-4	10	.	.	.	.	.
CC(=O)SCCC(=O)Nc1ccccc1	26	-16	-7	44*	32	41	52*	37*	47*
FC(F)(F)c1cnc(NNC(=S)Nc2ccc(Cl)cc2)c(Cl)c1	38	-5	5	42*	8	-27	-14	-7	16*
CN(CCO)c1nc(N)c2c(N)nc3c(c2c1C#N)CC(=O)N3Cc1cccs1	28	-1	.	40*	-1	-4	-14	-10	-10
C=CCn1c(=O)c(C(=O)Nc2ccccc2O)c(O)c2ccccc21	16	4	4	53*	1	-9	-1	2	6
Cc1ccc(Cl)cc1NC(=O)c1cc2ccccc2cc1O	37	.	.	45*	8	15	-5	20	19*
SMILES	NPY1 pot ag	NPY-Y1 antag	NPY-Y2 antag	NPY-Y2 PAM-ag	NPY-Y2 confirm	NPY-Y1 potentiator	NPY-Y1 ag 2	CNGC inhibitor	NPY-Y2 ag 2
CC(C)c1ccccc1NC(=O)COC(=O)/C=C/c1cccc([N+](=O)[O-])c1	-5	2	5	2	.	.	.	.	.
CC(C)NC[C@@H](O)c1ccc(O)c(O)c1	63	-5	3	52*	54*	51*	73*	57*	54*
Cn1c(=O)c([N+](=O)[O-])c(NCc2ccc3c(c2)OCO3)c2ccccc21	3	.	.	99*	-15	-29	-24	-9	-10
O=P(OC1CCCCC1)(OC1CCCCC1)C(Nc1ccccc1)c1cccnc1 (stereo not given)	35	.	.	44*	25	27	17*	28*	20*
COc1ccc(CCN=C(C)C2=C(O)C(c3ccccc3)OC2=O)cc1OC (stereo not given)	0	-1	.	-4	.	.	.	.	.
CCCCC(c1nnnn1C1CCCC1)N1CCN(C2CCCCC2)CC1 (stereo not given)	-31	37*	26*	-14	.	.	.	.	.
CCn1c2ccccc2c2cc(NC(=O)CSc3nnc(-c4ccccc4OC)n3N)ccc21	15	-10	-5	43*	11	15	19*	17	16*
COc1ccc(CCNC(=O)c2c(N)no[n+]2[O-])cc1OC	6	5	.	5	.	.	.	.	.
COCc1cc(C)nc(SCC[N+](C)(C)CC(=O)c2ccccc2)c1C#N	2	0	.	-3	.	.	.	.	.
N#Cc1cc2c(=O)n3ccccc3nc2n(-c2ccccc2Cl)c1=O	-9	-2	.	4	.	.	.	.	.
O=C(Cn1cncn1)c1ccc(F)cc1F	-3	3	4	-4	.	.	.	.	.
O=C(COC(=O)c1ccco1)Nc1nc2ccc([N+](=O)[O-])cc2s1	30	.	.	42*	31	50*	53*	40*	49*
Cc1cc(/C=N/NC(=O)Cn2c3ccccc3c(=O)c3ccccc32)c(C)n1-c1ccc(Cl)cc1	30	-3	3	31*	29	32	0	-12	20*
COc1ccc2nc(NC(=O)CSc3nccc(C)n3)sc2c1	20	-10	-6	35*	25	46*	53*	40*	51*
Cc1c(Br)c([N+](=O)[O-])nn1CC(=O)Nc1c(C)n(C)n(-c2ccccc2)c1=O	-5	2	0	16	.	.	.	.	.
Cn1nnnc1SCC(=O)NC1CCCc2ccccc21 (stereo not given)	3	2	.	14	.	.	.	.	.
Cc1cccc(CSC(Nc2ccc(F)cc2)=C(C#N)C#N)c1	6	0	6	40*	-11	-55	-30	-19	0
CCOC(=O)C1CCCN(C(=S)Nc2cccc(Cl)c2C)C1 (stereo not given)	-2	4	-1	1	.	.	.	.	.
Nc1c(-c2ccccc2)c(CSc2nc3ccccc3[nH]2)nn1-c1cccc(Cl)c1	7	5	-1	32*	39*	36	36*	28*	57*
CS(=O)(=O)N1N=C(c2cccs2)CC1c1ccc(Cl)o1 (stereo not given)	5	-6	.	2	.	.	.	.	.
